Data set [1] addresses T1, Prostaglandin E2 receptor EP1 subtype (Homo sapiens) (UniProt P34995).
T1 sequence (whole entry): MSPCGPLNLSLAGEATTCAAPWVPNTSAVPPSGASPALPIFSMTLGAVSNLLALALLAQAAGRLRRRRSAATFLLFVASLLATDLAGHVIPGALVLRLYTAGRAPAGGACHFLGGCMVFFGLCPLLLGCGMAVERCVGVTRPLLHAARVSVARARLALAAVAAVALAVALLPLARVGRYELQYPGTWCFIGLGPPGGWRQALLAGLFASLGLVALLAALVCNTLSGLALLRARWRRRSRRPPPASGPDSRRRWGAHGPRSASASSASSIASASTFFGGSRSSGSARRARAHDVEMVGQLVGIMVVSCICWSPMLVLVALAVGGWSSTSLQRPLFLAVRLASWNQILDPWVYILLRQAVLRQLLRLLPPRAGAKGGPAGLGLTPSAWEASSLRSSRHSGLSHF
In words: Antagonist activity at EP1 receptor (unknown origin) at 100 nM by reporter gene assay relative to control. In kind it is functional.

For data set [2], the target named is T2, Prostaglandin E2 receptor EP1 subtype (Homo sapiens, UniProt P34995).
T2 sequence (P34995 whole entry): T1 sequence (whole entry)
The data set can be described thus: Antagonist activity at EP1 receptor (unknown origin) by reporter gene assay. The format is functional.

The nature of data set [3]: Intrinsic clearance in rat. Particulars: in vivo. The format is ADME, organism-based.
Data set [4] is described as follows: Intrinsic clearance in human. In kind it is ADME, organism-based. Conditions: in vivo.
Data set [5] can be described thus: Permeability in MDCK cells. Conditions: dog, read-out: permeability. In kind it is ADME, cell-based, Canis lupus familiaris.
Data set [6] concerns the target Prostaglandin E2 receptor EP2 subtype (Homo sapiens, UniProt P43116). In words: Binding affinity to EP2 receptor (unknown origin).
Data set [7] addresses T3, Prostaglandin E2 receptor EP3 subtype (Homo sapiens, UniProt P43115).
T3 sequence (P43115 whole entry): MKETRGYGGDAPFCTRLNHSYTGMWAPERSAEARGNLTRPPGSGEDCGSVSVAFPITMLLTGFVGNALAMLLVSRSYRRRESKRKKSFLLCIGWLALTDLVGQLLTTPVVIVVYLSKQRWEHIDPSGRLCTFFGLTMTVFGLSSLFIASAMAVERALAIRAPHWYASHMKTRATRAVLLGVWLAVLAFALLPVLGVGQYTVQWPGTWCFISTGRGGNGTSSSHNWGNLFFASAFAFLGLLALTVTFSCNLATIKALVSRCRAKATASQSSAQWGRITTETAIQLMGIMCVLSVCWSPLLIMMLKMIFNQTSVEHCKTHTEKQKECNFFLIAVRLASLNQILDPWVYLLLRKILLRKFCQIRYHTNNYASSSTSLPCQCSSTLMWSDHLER
In words: Binding affinity to EP3 receptor (unknown origin).

The target in data set [8] is Prostaglandin E2 receptor EP4 subtype (Homo sapiens, UniProt P35408). In words: Binding affinity to EP4 receptor (unknown origin).
Data set [9] is described as follows: Cmax in Sprague-Dawley rat at 10 to 100 mg/kg, po by LC-MS/MS analysis. The format is ADME, organism-based. Particulars: in vivo. The gist of the method: (§1)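 Single oral dose of 10, 30 or 100 mg/kg to 7-week-old female Sprague–Dawley rats (n = 3), vehicle 10% v/v DMSO, 5% v/v Cremophor EL, 85% v/v water. Subclavian-vein blood drawn at 0.5, 1, 2, 4, 8 and 24 h post dose; plasma separated by centrifugation and drug measured by LC-MS/MS.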

Data set [10] concerns Rattus norvegicus. The data set can be described thus: AUC (0 to 8 hrs) in Sprague-Dawley rat at 10 to 100 mg/kg, po by LC-MS/MS analysis. In kind it is ADME, organism-based. Particulars: in vivo. The gist of the method: as §1
The nature of data set [11]: Protein binding in Sprague-Dawley rat plasma at 10 to 100 mg/kg, po by LC-MS/MS analysis. The format is ADME, organism-based. Conditions: read-out: PPB (converted).
Data set [12] can be described thus: Oral bioavailability in Sprague-Dawley rat at 10 to 100 mg/kg by LC-MS/MS analysis. In kind it is ADME, organism-based. Particulars: in vivo.
Data set [13] is described as follows: Cmax in Sprague-Dawley rat at 10 mg/kg, po by LC-MS/MS analysis. In kind it is ADME, organism-based. The arrangement: dose 10 mg/kg, route oral. Particulars: in vivo. The gist of the method: as §1
Data set [14] is described as follows: Cmax in Sprague-Dawley rat at 30 mg/kg, po by LC-MS/MS analysis. The arrangement: dose 30 mg/kg, route oral. The format is ADME, organism-based. Conditions: in vivo. The gist of the method:
as §1

Data set [15] can be described thus: Cmax in Sprague-Dawley rat at 100 mg/kg, po by LC-MS/MS analysis. On the set-up: dose 100 mg/kg, route oral. The format is ADME, organism-based. Conditions: in vivo. The gist of the method:
as §1

The nature of data set [16]: Drug uptake in Sprague-Dawley rat plasma at 100 mg/kg, po after 24 hrs by LC-MS/MS analysis. The format is ADME, organism-based. Conditions: in vivo. The gist of the method: as §1
Data set [17] is described as follows: Drug uptake in Sprague-Dawley rat plasma at 30 mg/kg, po qd for 4 weeks by LC-MS/MS analysis. The format is ADME, organism-based. Particulars: in vivo, 672 h. The gist of the method: (§2)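 Sprague–Dawley rats with femoral fractures dosed orally for 28 days (30 mg/kg once daily, 30 mg/kg twice daily, or 100 mg/kg once daily). Subclavian-vein blood taken 30 min before dosing (trough) or 1 h after dosing on days 1, 2, 3, 7, 14, 21 and 28; plasma drug measured by LC-MS/MS.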

The nature of data set [18]: Drug uptake in Sprague-Dawley rat plasma at 30 mg/kg, po bid for 4 weeks by LC-MS/MS analysis. Particulars: in vivo, 672 h. In kind it is ADME, organism-based. The method in brief: as §2
Data set [19] in a line: Drug uptake in Sprague-Dawley rat plasma at 100 mg/kg, po qd for 4 weeks by LC-MS/MS analysis. The format is ADME, organism-based. Conditions: in vivo, 672 h. The method in brief:
as §2

Data set [20] has as its system Rattus norvegicus. In words: Osteogenic activity in Sprague-Dawley rat drill-hole femoral fracture model assessed as callus formation at 30 mg/kg, po qd for 28 days. In kind it is functional, organism-based. Conditions: in the assay text read “closed” for “drill-hole”. The gist of the method:
(§3)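 Closed mid-diaphyseal femur fracture in 8-week-old Sprague–Dawley rats under ip pentobarbital (50 mg/kg). Medial parapatellar arthrotomy, 1 mm drill hole at intercondylar fossa, 21-gauge needle inserted through the medullary canal, fracture by three-point bending. Oral drug or 0.5% MC vehicle given for 28 days. Radiographs at 0, 7, 14, 21, 28 days; outer hard callus area traced by image analysis.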

In data set [21] the test system is Rattus norvegicus. In words: Osteogenic activity in Sprague-Dawley rat drill-hole femoral fracture model assessed as callus formation at 30 mg/kg, po bid for 28 days. The format is functional, organism-based. Particulars: in the assay text read “closed” for “drill-hole”. The gist of the method:
as §3

Data set [22] has as its system Rattus norvegicus. The data set can be described thus: Osteogenic activity in Sprague-Dawley rat drill-hole femoral fracture model assessed as callus formation at 100 mg/kg, po qd for 28 days. The format is functional, organism-based. Particulars: in the assay text read “closed” for “drill-hole”. The gist of the method:
as §3

The next data set concerns Salmonella typhimurium. The data set can be described thus: Mutagenicity in Salmonella typhimurium by Ames test. In kind it is toxicity, organism-based. Particulars: salmonella enterica subsp. enterica serovar typhimurium.
Data set [23] deals with T2, Prostaglandin E2 receptor EP1 subtype. The data set can be described thus: Binding affinity to EP1 receptor (unknown origin) by binding assay.

The source made the active and inactive calls. The rule behind the calls is not given here.

The text below walks through data of ChEMBL document CHEMBL4118283, “Discovery of a novel 2-(1H-pyrazolo[3,4-b]pyridin-1-yl)thiazole derivative as an EP1 receptor antagonist and in vivo studies in a bone fracture model” (Bioorg Med Chem Lett, 2018).

Sequence of Prostaglandin E2 receptor EP4 subtype (P35408 whole entry): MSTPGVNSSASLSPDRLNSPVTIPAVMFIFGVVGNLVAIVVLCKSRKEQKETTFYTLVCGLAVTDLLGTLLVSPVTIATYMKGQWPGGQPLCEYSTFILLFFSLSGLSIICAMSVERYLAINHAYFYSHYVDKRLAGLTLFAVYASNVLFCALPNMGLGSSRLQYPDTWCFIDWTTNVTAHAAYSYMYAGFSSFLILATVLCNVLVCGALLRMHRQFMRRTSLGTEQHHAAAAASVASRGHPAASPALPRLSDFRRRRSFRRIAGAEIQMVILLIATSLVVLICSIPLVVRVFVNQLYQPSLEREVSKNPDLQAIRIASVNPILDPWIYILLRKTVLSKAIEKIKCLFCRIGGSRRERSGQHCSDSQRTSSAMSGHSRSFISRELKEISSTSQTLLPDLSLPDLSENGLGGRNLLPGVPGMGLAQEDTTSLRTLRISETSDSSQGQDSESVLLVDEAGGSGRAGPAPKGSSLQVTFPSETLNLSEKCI
Sequence of Prostaglandin E2 receptor EP2 subtype (P43116 whole entry): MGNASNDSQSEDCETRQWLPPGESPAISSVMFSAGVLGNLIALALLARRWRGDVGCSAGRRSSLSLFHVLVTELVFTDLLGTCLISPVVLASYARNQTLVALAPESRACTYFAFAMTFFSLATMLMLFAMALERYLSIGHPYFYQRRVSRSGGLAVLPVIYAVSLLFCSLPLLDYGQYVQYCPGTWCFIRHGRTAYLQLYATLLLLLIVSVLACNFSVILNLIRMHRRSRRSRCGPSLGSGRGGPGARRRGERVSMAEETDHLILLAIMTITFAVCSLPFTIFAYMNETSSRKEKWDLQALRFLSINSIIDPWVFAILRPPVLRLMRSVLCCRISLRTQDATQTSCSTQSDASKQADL

In data set [1], `O=C(O)c1csc(-n2nc(-c3ccccc3)c3ccc(N4CCCC4)nc32)n1` showed an inhibition of 11%.

`CN(C)c1ccc2c(-c3ccccc3)nn(-c3nc(C(=O)O)cs3)c2n1` yielded an IC50 in [2] of 0.012 µM.

In the case of `O=C(O)c1csc(-n2nc(-c3ccccc3)c3ccc(N4CCC4)nc32)n1`, the IC50 in [2] came out at 0.04 µM.

`O=C(O)c1csc(Cn2nc(-c3ccccc3)c3ccc(C(F)(F)F)cc32)n1`: 0.012 µM corresponded to half-maximal inhibition in data set [2] (IC50). In addition, the figures for the CLint scaled in data set [3] and in data set [4] were 111 mL/min/kg and 48 mL/min/kg, respectively. In addition, in data set [5], the Papp was 19.7 ×10⁻⁶ cm/s.

In turn, `O=C(O)c1csc(-n2nc(-c3ccccc3)c3ncc(C(F)(F)F)cc32)n1` returned an IC50 in data set [2] of 0.012 µM.

The molecule `O=C(O)c1csc(-n2nc(C3=CCCCO3)c3ccc(C(F)(F)F)cc32)n1` had an IC50 in [2] of 0.0007 µM. In addition, the CLint scaled in [3] came to 232 mL/min/kg; in [4] it was 146 mL/min/kg. For the same molecule, the Papp in data set [5] is 39 ×10⁻⁶ cm/s.

On to `O=C(O)c1csc(-n2nc(-c3ccccc3)c3ccc(C(F)(F)F)nc32)n1`, for which the IC50 in data set [2] stood at 0.0003 µM. Further, the CLint scaled was found to be 94 mL/min/kg in data set [3] and 70 mL/min/kg in data set [4]. The Papp in [5] was found to be 23.5 ×10⁻⁶ cm/s. The Ki was greater than 8.7 µM in [6], greater than 5 µM in [7], greater than 2.7 µM in data set [8] and 0.0087 µM in [23]. The Cmax was determined as 2.62 µM in data set [9], 24.8 µM in data set [13], 75.1 µM in data set [14] and 179 µM in data set [15]. This molecule also yielded an AUC with Rattus norvegicus [10] of 5.71 microM/L.hr. In addition, the fraction unbound in data set [11] was 0.026. For the same molecule, the bioavailability in [12] turned out to be 26%. Moreover, the Drug uptake result in [16], in data set [17], in [18] and in data set [19] was “Active” each time. Moreover, the result with Rattus norvegicus [20], with Rattus norvegicus [21] and in the data set with Rattus norvegicus [22] was Active. Moreover, the Activity result in the data set with Salmonella typhimurium was “Non-Toxic”.

As for `O=C(O)c1csc(-n2nc(-c3ccccc3)c3ccc(C(F)(F)F)cc32)n1`, in data set [9], the Cmax amounted to 5.34 µM. The same molecule yielded an AUC in the data set with Rattus norvegicus [10] of 9.27 microM/L.hr.
